The list is not random: actives were taken first. Their share in the collection is about 1.8%.
DDE Tn6 FP inh: DD(E)-Tn6 binding inhibition, primary FP screen | P02675 | Fibrin DD(E) TRITC-Tn6 fluorescence polarization displacement | inhibition, % at 8.3 µM | 370,000 tested, 0.21% active | AID 720509;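 active means inhibition above a per-campaign cutoff: mean of compounds within control limits plus 3 SD, cut at about 15% in these data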;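 further: 0% = median of all compound wells on the plate and 100% = blocking peptide control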
ABHD4 inh: inhibitors of mouse ABHD4; Q8VD66; purified mABHD4, FP-Rh probe fluorescence polarization; inhibition, % at 8.92 µM; 370,000 tested, 0.54% active; AID 720543;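 active means inhibition exceeding the mean over every tested compound plus 3 SD, cut at about 30% in these data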;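 further: 0% = plate median of compound wells and 100% = S159A mutant with DMSO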
Target sequence (Q8VD66 whole entry, looked up): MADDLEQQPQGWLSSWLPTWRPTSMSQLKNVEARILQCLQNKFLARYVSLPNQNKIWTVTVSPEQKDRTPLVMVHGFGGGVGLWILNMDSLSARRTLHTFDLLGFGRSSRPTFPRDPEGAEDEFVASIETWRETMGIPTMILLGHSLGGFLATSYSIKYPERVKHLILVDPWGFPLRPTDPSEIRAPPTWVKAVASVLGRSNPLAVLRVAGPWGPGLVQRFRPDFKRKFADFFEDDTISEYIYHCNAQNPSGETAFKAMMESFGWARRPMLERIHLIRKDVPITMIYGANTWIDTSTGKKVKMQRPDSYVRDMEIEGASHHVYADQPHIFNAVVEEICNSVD
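Assay system: Wild-type mouse ABHD4 protein | Medium: HEPES pH 7.0 buffer, 150 mM NaCl, 0.01% Pluronic F-127 | Incubation: Enzyme–compound pre-incubation 45 min, then probe 60 min, both 25 °C | Technique: Fluorescence polarization with parallel and perpendicular emission, 525/598 nm | Evaluation: % inhibition of FP-Rh probe binding versus controls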
Tn7 DDE FP: DD(E)-Tn7 binding inhibition, primary FP screen; P02675; inhibition, % at 8.3 µM; 370,000 tested, 0.13% active; FP displacement of FITC-Tn7 peptide from fibrin DD(E); 0% = median of compound wells per plate;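 active means inhibition above the mean of compounds falling within the control limits plus 3 SD of them, cut at about 14% in these data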;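 further: 0% = plate median of compound wells and 100% = 10 µM Aha-Tn7 peptide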
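system = human fibrin DD(E) protein | quantity = DD(E) 2 µM final | medium = Tris/NaCl/CaCl2 buffer, pH 7.8 | also added = labelled Tn7 tracer, 0.1 µM | compound dosing = single point at 8.3 µM | timing = compound with protein 10 min, then 3 h after probe, room temperature | signal = FP measurement | benchmarks = Aha-Tn7 high control | repeats = one replicate per compound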
HTRA1 inhibitor: HTRA1 (human) protease inhibition. recombinant HTRA1, FP-rhodamine activity-based probe, fluorescence polarization. inhibition, % at 5.96 µM. 340,000 tested, 0.5% active. AID 504803; in the data active means inhibition above about 36%;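 further: 0% = enzyme with DMSO and 100% = wells lacking enzyme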
Target sequence (Q92743 whole entry, looked up): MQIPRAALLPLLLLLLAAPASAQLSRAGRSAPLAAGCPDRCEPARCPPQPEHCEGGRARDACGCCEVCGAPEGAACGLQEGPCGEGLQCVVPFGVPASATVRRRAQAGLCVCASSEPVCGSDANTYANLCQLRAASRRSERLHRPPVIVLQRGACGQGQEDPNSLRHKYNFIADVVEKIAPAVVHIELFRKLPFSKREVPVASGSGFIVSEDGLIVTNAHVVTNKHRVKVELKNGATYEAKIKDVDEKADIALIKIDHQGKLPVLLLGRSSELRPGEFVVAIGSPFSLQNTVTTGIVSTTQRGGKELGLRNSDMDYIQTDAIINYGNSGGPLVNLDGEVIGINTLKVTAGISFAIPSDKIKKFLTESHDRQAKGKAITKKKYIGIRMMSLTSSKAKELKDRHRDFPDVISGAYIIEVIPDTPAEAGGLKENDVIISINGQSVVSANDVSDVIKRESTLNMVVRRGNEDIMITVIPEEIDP
SIAE primary: inhibitors of human sialic acid acetylesterase SIAE; Q9HAT2; SIAE FP-Rh probe binding, fluorescence polarization; inhibition, % at 9.66 µM; 370,000 tested, 0.69% active;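 active means inhibition above a cutoff: mean of compounds within the control limits plus 3 SD of those, cut at about 17% in these data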;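 further: 0% = plate median of compound wells and 100% = probe without SIAE protein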
TCR-CD3 inh: human TCR-CD3 binding inhibition; TAMRA-labeled TCR probe fluorescence, biochemical; inhibition, % at 9.4 µM; 360,000 tested, 0.37% active; AID 651800; in the data active means inhibition above about 19%;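 further: recombinant mutant TCR 2C K166C tagged with TAMRA read by polarization; 0% = receptor in buffer alone and 100% = receptor with positive control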
DDE Tn7 confirm: confirmation of inhibitors of Tn7 binding to human fibrin DD(E) | shares compounds with Tn7 DDE FP | FP displacement of TRITC-Tn7 peptide from DD(E); 0% set at plate's compound-well median | inhibition, % at 8.3 µM | 460 tested, 5% active | AID 720628;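 active means inhibition above the campaign cutoff, the mean of compounds within control limits plus 3 SD, cut at about 14% in these data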;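 further: 100% = median FP of high control wells holding Aha-Tn7 inhibitor peptide; displacers lower polarization since freed probe rises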
Tn7 DDE ctr: DD(E)-Tn7 binding inhibition, counter-screen | shares compounds with Tn7 DDE FP | 460 tested, 3% active | fibrin DD(E), TRITC-Tn7 probe displacement, fluorescence polarization | inhibition, % at 8.3 µM;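 active means inhibition above the cutoff, the mean of compounds lying between the control bounds plus 3 SD of those compounds, cut at about 17% in these data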;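 further: 0% = median of compound sample wells and 100% = excess unlabeled Aha-Tn7 peptide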
Active calls of the source: *; · = not tested or not shown.

SMILES | DDE Tn6 FP inh | ABHD4 inh | Tn7 DDE FP | HTRA1 inhibitor | SIAE primary | TCR-CD3 inh | DDE Tn7 confirm | Tn7 DDE ctr
CCOc1ccc(/C=N/n2c(SC)nnc(C(C)(C)C)c2=O)cc1 | 0.1 | 9.5 | 14.7* | 0.5 | -2.4 | -0.2 | 0.2 | 0.7
CC(C)C(=O)Nc1nc2cc3c(cc2s1)OCCO3 | 3.8 | 0.8 | -4.0 | -0.5 | -4.6 | 4.9 | · | ·
Cc1cccn2c(=O)c(/C=C(\C#N)C(=O)NCc3ccccc3)c(N3CCC(C(N)=O)CC3)nc12 | 5.2 | 3.9 | 16.2* | -5.2 | -2.4 | 10.4 | 6.3 | 2.0
O=C(NNC(=O)c1cc(-c2ccccc2)nc2ccccc12)c1csc(N2CCOCC2)n1 | -1.8 | -8.8 | 14.6* | -10.2 | -4.4 | -3.9 | -1.2 | -18.2
C#CCN1CC(COc2ccccc2)Oc2cccc(Oc3ccc(OC)cc3)c2S1(=O)=O (stereo not drawn) | -2.7 | -8.2 | 14.2* | · | -3.0 | 4.5 | -4.2 | -10.2
O=C(NCCNS(=O)(=O)c1ccccc1)N1CCOCC1 | -1.4 | 2.4 | 14.9* | 0.4 | 4.7 | 2.1 | 1.5 | 4.1
O=C(Cn1c(Cc2ccccc2)nc2ccccc21)NCc1ccc2c(c1)OCO2 | -1.1 | 3.7 | 14.5* | -3.1 | -0.4 | -3.0 | 0.1 | -2.4
COC(=O)[C@]12C[C@H](CC(=O)N3CCN(C(=O)C4CC4)CC3)C(=O)N(Cc3cccc4ccccc34)C1=C[C@H](C(C)(C)C)O[C@@H]2C | -3.7 | -2.9 | 2.9 | · | 2.6 | · | · | ·
COc1cccc(N(C)C(=O)[C@@H](C)[C@@H](O)c2ccc(Cl)cc2)c1 | 11.4 | -1.1 | -0.3 | · | -2.2 | · | · | ·
COc1ccc(/C=C/S(=O)(=O)NC2CCCC2)c(CNC(=O)OC(C)(C)C)c1 | -2.0 | -6.5 | 1.0 | · | -2.0 | · | · | ·
CCC1=Nc2cc(C(=O)N3CCCCC3)ccc2Sc2ccc(C)cc21 | -9.3 | 16.0 | 0.4 | -33.5 | 12.4 | 7.3 | · | ·
CC1(c2ccccc2)NC(=O)N(CC(=O)Nc2ccc(N3CCOCC3)cc2N2CCOCC2)C1=O (stereo not drawn) | -1.8 | -6.9 | 13.8* | 0.2 | 5.4 | -4.4 | 7.0 | 4.9
Oc1[nH]c2ccccc2c1N=Nc1nc2ccccc2s1 | -6.3 | -5.6 | 7.6 | 11.3 | -0.5 | -1.9 | · | ·
C[C@H]1CN=C(N(C)C)N1CCCCc1ccccc1 | 5.7 | 2.2 | 15.7* | -0.9 | -0.8 | 5.7 | 8.6 | 5.5
O=C1C=CC(O)(c2cc(=O)c3c(O)cc(O)cc3o2)C=C1 | 0.3 | 3.0 | 14.5* | -5.8 | 3.0 | -2.0 | 5.0 | 2.1
C[C@@H]1CCN(C2CC2)S(=O)(=O)c2ccc(N3CCC[C@H]3C)cc2O1 | -0.4 | 4.7 | 1.1 | · | 4.9 | · | · | ·
Cc1ccc(CN2CCCC2(C)C(=O)NC(C)C)cc1 (stereo not drawn) | 3.4 | -6.6 | 13.9* | · | 0.9 | -1.8 | 2.3 | 2.7
COc1cc(O)c(C(CC(=O)N2CC(C)OC(C)C2)c2ccc3c(c2)OCO3)c(OC)c1 (stereo not drawn) | 3.0 | 6.0 | 3.4 | · | 3.1 | · | · | ·
Cc1ccc(CN2C(=O)C(C)Oc3ccc(C)cc32)cc1 (stereo not drawn) | 0.2 | -5.5 | -0.4 | · | 2.4 | -3.7 | · | ·
COc1ccc(S(=O)(=O)N2CCN(CC(=O)NCCc3cccs3)CC2)cc1 | 4.8 | 2.3 | 15.5* | 4.9 | 0.5 | 4.4 | -3.4 | -7.1
COc1cc([N+](=O)[O-])ccc1NC(=S)NNC(=O)CCC(=O)Nc1ccccc1Cl | 5.1 | 8.2 | 14.6* | 2.1 | 15.4 | 0.9 | 7.1 | -0.6
O=C(CN1CCN(c2ccccn2)CC1)N(c1ccccc1)c1ccc2ccccc2c1 | -3.6 | -6.2 | 14.6* | -8.4 | 0.2 | 0.0 | -1.3 | -6.1
COc1ccccc1NC(=O)c1cc(S(=O)(=O)N2CCCC2)cn1C | 4.2 | 7.4 | 15.1* | 0.2 | 8.1 | -0.1 | -4.6 | -6.0
CN1CCC(NC(=O)CCc2ccccc2)CC1 | -1.4 | 2.9 | 13.9* | 10.2 | 1.4 | 0.0 | 4.8 | 1.7
O=C(CSc1nc2ccccc2nc1N1CCCCC1)N1CCN(S(=O)(=O)c2cc(Cl)ccc2Cl)CC1 | -5.0 | 4.2 | -1.4 | · | -2.3 | · | · | ·
SMILES | DDE Tn6 FP inh | ABHD4 inh | Tn7 DDE FP | HTRA1 inhibitor | SIAE primary | TCR-CD3 inh | DDE Tn7 confirm | Tn7 DDE ctr
O=C(N[C@H](C(=O)N1CCC[C@H]1C(=O)NCCc1ccccc1Cl)C1CCCCC1)c1ccc(Cl)c(Cl)c1 | -6.2 | -8.9 | 1.0 | · | -16.5 | -0.6 | · | ·
c1ccc(-c2nc3ccccn3c2NCc2ccc3c(c2)OCO3)cc1 | -3.7 | 6.2 | 2.1 | 5.9 | -1.5 | -0.2 | · | ·
CCN(CC)C(=O)CSc1ncnc2sccc12 | 0.9 | 10.3 | -8.1 | 1.7 | 2.6 | 9.8 | · | ·
CCN(CC)S(=O)(=O)c1cccc(-c2nnc(SCc3ncc(-c4ccccc4)o3)n2C)c1 | 5.0 | 5.2 | 14.8* | -4.2 | -4.9 | 1.4 | -3.5 | -9.9
COc1cc(O)c(C(CC(=O)N2CCC(C)CC2)c2ccc3c(c2)OCO3)c(OC)c1 (stereo not drawn) | 4.1 | 0.1 | -1.0 | · | 4.1 | · | · | ·
C=CCNC(=S)NNC(=O)c1cccn(Cc2ccc(Cl)c(Cl)c2)c1=O | 9.1 | 14.7 | -2.5 | 5.9 | 0.6 | 14.6 | · | ·
Cc1ccc(N/C=C/C(=O)c2ccc(C)cc2)cc1 | 4.0 | -5.7 | 14.7* | -24.3 | 0.4 | 0.7 | 3.4 | 3.4
O=C(NNc1nc2ccccc2s1)Nc1ccc(Cl)c(Cl)c1 | 1.2 | 11.9 | -7.0 | -11.1 | 5.0 | -19.5 | · | ·
CCOC(=O)[C@H]1[C@H]2COc3ccccc3[C@@H]2N2C(=O)CN(Cc3ccc(C)cc3)C(=O)[C@@]12C | 5.0 | -5.6 | 20.3* | -14.0 | -8.3 | 5.7 | -1.7 | -8.3
CC(=O)n1c2ccccc2c2ccccc21 | 9.0 | -5.0 | 13.9* | -11.6 | 3.4 | -3.2 | 1.0 | -7.2
CN1CCCN(c2cc(-c3ccc4ccccc4c3)nc3ccnn23)CC1 | 8.4 | 3.4 | -8.7 | · | 3.6 | 4.8 | · | ·
O=C(Nc1c(-c2ccccc2)nc2ncccn12)c1ccccc1 | 6.9 | 3.5 | 6.7 | · | -9.3 | · | · | ·
NC(=O)[C@H]1CC2(CC(c3cccc(NC(=O)COc4ccc(Cl)cc4)c3)=NO2)CN1C(=O)c1ccc(Cl)cc1 (stereo partly drawn) | 1.6 | -69.0 | -7.5 | -53.8 | -42.8 | 14.3 | · | ·
COc1ccc(NC(=O)CN2C(=O)C(C)Oc3ccccc32)cc1OC (stereo not drawn) | 2.4 | -0.4 | 14.2* | -7.6 | -2.6 | 9.9 | -1.3 | -3.3
Cc1ccc(CC(=O)Nc2ccc(F)c([N+](=O)[O-])c2)cc1 | 4.1 | -5.6 | 14.7* | 4.4 | 2.5 | 1.0 | 0.5 | 3.7
O=C(CSc1nnc(Cc2ccccc2)o1)NCCN1C(=O)CSC1=O | 1.2 | 4.4 | 16.2* | -2.1 | -7.5 | 3.6 | 9.4 | 3.6
COc1ccccc1NS(=O)(=O)c1cc(Cl)ccc1OC | 4.5 | -2.1 | 13.8* | -8.0 | 1.7 | 2.2 | 10.4 | 7.4

Source: PubChem BioAssay
